Bioassay records from PubChem.
Most compounds without a hit are left out; they make up all but 4% or so of the library.
Ecoli rRNA inh: selective bacterial rRNA inhibition in E. coli. E. coli WT GFP vs humanized-ribosome RFP mutants, fluorescence, 24 h; stronger effect = lower value; DMSO median 0, no signal -100. GFP signal change (wild-type ribosome), % (test concentration not listed). 350,000 compounds, 1.6% hits;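 active means significant combined selectivity score with lowered wild-type GFP, culture density cut under 30%, mutant RFP and density less affected; inactive means any of these conditions unmet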
C2C12 statin: suppressors of simvastatin-induced myotoxicity in C2C12 myotubes; rescue of ATP level, % at 7.49 µM; 330,000 compounds, 0.78% hits; ATP luminescence, 48 h; scaled: DMSO 0, geranylgeraniol control 100; AID 602340;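 active means mean ATP rescue above about 67%, or every replicate alone reaching that limit, limit read from the data, passing the limit was not always enough; inconclusive means no clear call, values can overlap the other calls; inactive means mean under the limit and some replicate under it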;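 further: myotubes were challenged with 10 µM simvastatin during compound exposure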
FGF22 binding: FGF22 (human) thermal shift binding; AID 651658; 340,000 compounds, 1.5% hits; recombinant FGF22 thermal shift, SYPRO orange fluorescence; percent of sucrose octasulfate shift, DMSO zero; activity (Tm shift, normalised), % at 9.99 µM; Q9HCT0;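 active means mean Tm shift, scaled 0 neutral to 100 positive control, at about 1.3% or above, every replicate too, limit read from the data; inconclusive means no clear call, values can overlap the other calls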
Target sequence (Q9HCT0 whole entry, looked up): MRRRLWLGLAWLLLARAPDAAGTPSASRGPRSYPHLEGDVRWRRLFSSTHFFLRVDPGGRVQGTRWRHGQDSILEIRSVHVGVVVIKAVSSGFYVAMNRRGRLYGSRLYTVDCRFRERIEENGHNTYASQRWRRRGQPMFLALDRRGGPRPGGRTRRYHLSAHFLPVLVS
SIRT5 inh: inhibitors of human sirtuin-5 desuccinylase; Q9NXA8; Purified SirT5, succinyl-peptide AMC, trypsin-coupled fluorescence; inhibition, % at 15 µM; 330,000 compounds, 1.1% hits; AID 652115; in the data active means inhibition above about 15%; inconclusive means no clear call, values can overlap the other calls
Target sequence (Q9NXA8 whole entry, looked up): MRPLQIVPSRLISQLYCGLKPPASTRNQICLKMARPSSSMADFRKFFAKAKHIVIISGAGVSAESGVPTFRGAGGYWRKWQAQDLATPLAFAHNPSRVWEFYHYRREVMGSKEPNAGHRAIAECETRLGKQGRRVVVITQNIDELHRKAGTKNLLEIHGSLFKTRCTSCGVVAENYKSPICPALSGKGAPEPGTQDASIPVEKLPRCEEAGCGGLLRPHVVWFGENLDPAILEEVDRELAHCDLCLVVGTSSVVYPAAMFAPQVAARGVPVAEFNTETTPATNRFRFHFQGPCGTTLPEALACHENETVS
FN deposit inh: fibronectin deposition inhibition; AH1F fibroblasts, Alexa488-fibronectin deposition fluorescence, overnight; inhibition, % at 12.6 µM; 350,000 compounds, 0.086% hits; AID 743247;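 active means mean inhibition across replicates of 30% or more, regardless of how many single replicates reach that level; inconclusive means mean under 30% yet at least half of replicates reach 30%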;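 further: positive control wells lacked labelled fibronectin entirely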
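test system = AH1F fibroblasts assembling fluorescent fibronectin matrix | quantity = 10000 AH1F cells per well | buffer or medium = DMEM plus 2% serum, read in PBS | doses = single dose, pinned | incubation = 1 h cell attachment, overnight exposure to compound and label | detection = fluorescence at 485 nm excitation, 525 nm emission | read-out basis = inhibition from reduced deposited-fibronectin fluorescence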
E-sel inducer: E-selectin induction on HUVECs; HUVEC E-selectin immunofluorescence imaging; normalized: neutral wells 0, TNF-alpha wells 100; activation, % at 7.58 µM; 260,000 compounds, 0.37% hits; AID 686992;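 active means mean E-selectin-positive cell signal at least 10% of the positive control, reached in at least 60% of replicates, without over 20% cell loss; inconclusive means no rule given, readout overlaps actives, possibly toxicity-flagged; inactive means the rest, including those meeting only one limit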
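assay system = HUVEC, human umbilical vein endothelial cells | input = 3,000 HUVEC seeded per well | medium = EGM-2 growth medium on 0.1% gelatin-coated wells | dosing = one compound dose added by pin transfer | signal = immunofluorescence imaging | read-out basis = % PE-positive cells | control set = TNF-alpha, DMSO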
Starred values were filed as active, the others as inactive; ? = inconclusive; . = no result shown.

SMILES | Ecoli rRNA inh | C2C12 statin | FGF22 binding | SIRT5 inh | FN deposit inh | E-sel inducer
Clc1ccc2nc3c4ccccc4cnn3c2c1 | 10.3 | . | 42.9* | -0.4 | 0.4 | -0.1
Cc1nc(N2CCCC2)c2nnn(Cc3ccccc3Cl)c2n1 | . | 75.6* | . | . | 4.8 | .
O=C1OC(Cc2ccccc2)(c2ccccc2)c2ccccc21 (centres undefined) | -12.8 | . | 44.4* | . | 0.0 | -0.1
COC(=O)c1[nH]c2cc(C)ccc2c1NC(=O)CN1CCN(c2ccccc2OC)CC1 | . | 86.2* | . | . | . | .
CC(C)NC(=O)N(C)C[C@@H]1Oc2c(NC(=O)Nc3ccccc3)cccc2C(=O)N([C@@H](C)CO)C[C@H]1C | 3.2 | 4.8 | -0.2 | 1.7 | . | 0.9
C[C@H]1CN([C@@H](C)CO)C(=O)c2ccccc2-c2ccccc2CO[C@H]1CN(C)Cc1cccc(C(F)(F)F)c1 | -7.2 | . | . | 2.2 | -21.1 | 2.6
Fc1ccc(COc2cccc3cccnc23)cc1 | -14.5 | . | 0.0 | 0.4 | -17.0 | .
Nc1cc(Cl)ccc1Oc1ccccc1 | . | -1.0 | . | . | -5.0 | .
O=C(O)c1ccc(/C=N/Nc2cccc(C(F)(F)F)c2)cc1 | -41.0* | -7.3 | 0.3 | -0.4 | -7.2 | 6.1
N#C[C@@H]1[C@H](c2ccc(C3=CCCCC3)cc2)[C@@H](CO)N1S(=O)(=O)c1cccc(F)c1 | 2.1 | -4.7 | 0.1 | 2.6 | -1.0 | 0.2
O=C(/C=C/c1ccco1)N(Cc1cccc(Cl)c1)C1CCS(=O)(=O)C1 (centres undefined) | 1.8 | . | -0.1 | 1.5 | 19.5 | 0.9
O=C1C=C(NCc2ccc(Cl)c(Cl)c2)C2(CCCCC2)O1 | . | 142.3* | . | . | . | .
C[C@H](O)C#Cc1ccc2c(c1)O[C@@H](CN(C)C(=O)Cc1ccccn1)[C@H](C)CN([C@H](C)CO)S2(=O)=O | 5.7 | -3.5 | -0.1 | -2.1 | . | 0.5
Cc1ccc(CSc2nnc(-c3ccncc3)o2)c(C)c1 | 3.3 | 14.1 | 43.1* | -1.0 | . | .
O=C(NCC[C@H]1CC[C@H](NC(=O)C2CC2)[C@@H](CO)O1)c1cnccn1 | 2.0 | -0.3 | 0.4 | 8.4 | -0.5 | -0.4
CC(=O)Nc1nc(-c2ccc([N+](=O)[O-])cc2)cs1 | 7.6 | . | 0.2 | -8.4 | 2.1 | -2.0
O=C(CSc1n[nH]c(=O)n1C1CC1)Nc1ccc(Cl)c(Cl)c1 | -20.4* | -2.2 | -0.1 | -3.7 | 8.2 | 0.1
CN(C)C(=O)c1ccc(-c2ccc3c(c2)[C@@H]2[C@@H](CCN2C(=O)C2CCOCC2)[C@@H](CO)N3C)cc1 | -0.2 | -11.0 | 0.0 | -7.0 | 1.0 | -0.1
C[C@@H]1CCCCO[C@@H](CN(C)Cc2ccccc2)[C@H](C)CN([C@@H](C)CO)C(=O)c2cc(NS(=O)(=O)c3ccccc3)ccc2O1 | 1.6 | . | 0.2 | -1.8 | . | 0.0
O=C(NCC(c1ccco1)N1CCN(c2ccccc2F)CC1)C1CCCCC1 (centres undefined) | -12.5 | 13.2 | 0.2 | 19.6* | -0.4 | .
CCC(=O)N1N=C(c2c(O)n(C)c(=O)n(C)c2=O)CC1c1ccccc1 (centres undefined) | -46.0* | 4.3 | -0.3 | 3.5 | 2.6 | 0.4
COc1ccc(CCNC(=O)c2cnn(-c3ccc(C)c(C)c3)c2NC(=O)c2ccco2)cc1OC | . | -1.8 | . | . | . | .
C[C@H](CO)N1C[C@H](C)[C@@H](CN(C)S(C)(=O)=O)Oc2ccc(NC(=O)Cc3ccccc3)cc2CC1=O | 1.6 | 4.0 | -0.1 | 7.4 | . | 3.4
Cc1ccc(S(=O)(=O)Nc2ccc3c(c2)C(=O)N([C@H](C)CO)C[C@@H](C)[C@@H](CN(C)C(=O)Nc2cccc4ccccc24)OCCCC[C@@H](C)O3)cc1 | 4.7 | . | 0.0 | 10.3 | -10.0 | -0.1
CCS(=O)(=O)N1Cc2cc(C(=O)O)nc(-c3cccc(-c4ccc(C#N)cc4)c3)c2[C@@H]1CCO | 3.6 | . | -0.1 | 0.0 | 0.3 | .
CCC(C(=O)NCCCN1CC(C)CC(C)C1)n1nc(C)c2sc3ccccc3c2c1=O (centres undefined) | 0.1 | -27.0 | -0.2 | 31.5* | -0.6 | 0.3
N#Cc1cc2c(nc1SCC(O)CS(=O)(=O)Cc1ccccc1)CCCC2 (centres undefined) | -35.3* | -6.0 | -0.1 | -0.2 | . | .
COc1ccc(Cn2nnnc2C(c2cc3cc(C)ccc3[nH]c2=O)N2CCN(C)CC2)cc1 (centres undefined) | 12.1 | . | 43.5* | -3.5 | 2.6 | .
